Reference: ChEMBL document CHEMBL3797200, “Mohangic Acids A-E, p-Aminoacetophenonic Acids from a Marine-Mudflat-Derived Streptomyces sp” (J Nat Prod, 2016)
Calls of active or inactive are those of the source. No cut-off for these calls is given here.

Experiments:
Candida albicans = experiment: Antifungal activity against Candida albicans; format: functional
K562 = experiment: Cytotoxicity against human K562 cells after 72 hrs by SRB assay; format: functional, cell-based; conditions: K562, 72 h
[1] = Cytotoxicity against human SKHEP1 cells after 72 hrs by SRB assay; format: functional, cell-based; conditions: SK-HEP1, 72 h
Escherichia coli = experiment: Antibacterial activity against Escherichia coli; format: functional
Bacillus subtilis = experiment: Antibacterial activity against Bacillus subtilis; format: functional
A549 = experiment: Cytotoxicity against human A549 cells after 72 hrs by SRB assay; format: functional, cell-based; conditions: A549, 72 h
[2] = Cytotoxicity against human HCT116 cells after 72 hrs by SRB assay; format: functional, cell-based; conditions: HCT-116, 72 h
Mus musculus [3] = species: Mus musculus; experiment: Induction of Quinone reductase activity in mouse Hepa1c1c7 cells at 20 uM after 24 hrs by MTT assay relative to control; format: cell-based
In short: (§1)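 Hepa-1c1c7 murine hepatoma cells plated at 20 000 cells/mL, grown 24 h (37 °C, 5% CO2), then compound-treated 24 h; vehicle 0.1% DMSO, β-naphthoflavone 2 μM positive control. Lysis in Tris/NaCl/MgCl2/0.5% NP-40, then FAD, G6P/G6PDH, NADP, MTT, menadione mix, 10 min; MTT reduction at 610 nm, crystal violet protein on parallel plates; SA = (MTTabs/CVabs)×3345, nmol/min/mg; mean ± SD of four determinations.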

[4] = Cytotoxicity against human SNU638 cells after 72 hrs by SRB assay; format: functional, cell-based; conditions: SNU-638, 72 h
Proteus hauseri = experiment: Antibacterial activity against Proteus hauseri; format: functional
MDA-MB-231 = experiment: Cytotoxicity against human MDA-MB-231 cells after 72 hrs by SRB assay; format: functional, cell-based; conditions: MDA-MB-231, 72 h
Aspergillus fumigatus = experiment: Antifungal activity against Aspergillus fumigatus; format: functional
Kocuria rhizophila = experiment: Antibacterial activity against Kocuria rhizophila; format: functional
Salmonella enterica = experiment: Antibacterial activity against Salmonella enterica; format: functional
Staphylococcus aureus = experiment: Antibacterial activity against Staphylococcus aureus; format: functional
Mus musculus [5] = species: Mus musculus; experiment: Induction of Quinone reductase activity in mouse Hepa1c1c7 cells at 30 uM after 24 hrs by MTT assay relative to control; format: cell-based; in short: as §1
Mus musculus [6] = species: Mus musculus; experiment: Induction of Quinone reductase activity in mouse Hepa1c1c7 cells at 2 uM after 24 hrs by MTT assay relative to control; format: cell-based; in short: as §1
Mus musculus [7] = species: Mus musculus; experiment: Induction of Quinone reductase activity in mouse Hepa1c1c7 cells at 5 uM after 24 hrs by MTT assay relative to control; format: cell-based; in short: as §1
[8] = Cytotoxicity against mouse Hepa1c1c7 cells; format: cell-based
Mus musculus [9] = species: Mus musculus; experiment: Induction of Quinone reductase activity in mouse Hepa1c1c7 cells at 10 uM after 24 hrs by MTT assay relative to control; format: cell-based; in short: as §1
Mus musculus [10] = species: Mus musculus; experiment: Induction of Quinone reductase activity in mouse Hepa1c1c7 cells after 24 hrs by MTT assay; format: cell-based; in short: as §1

| Structure (SMILES) | MIC (Candida albicans) | MIC (Escherichia coli) | MIC (Bacillus subtilis) | MIC (Proteus hauseri) | MIC (Aspergillus fumigatus) | MIC (Kocuria rhizophila) | MIC (Salmonella enterica) | MIC (Staphylococcus aureus) | IC50 (K562) | IC50 [1] | IC50 (A549) | IC50 [2] | Activity (Mus musculus [3]) | IC50 [4] | IC50 (MDA-MB-231) | other results |
| --- | --- | --- | --- | --- | --- | --- | --- | --- | --- | --- | --- | --- | --- | --- | --- | --- |
| CC(=O)Nc1ccc([C@H](O)C[C@@H](O)[C@H](C)C[C@@H](C)[C@H](O)[C@H](C)/C=C/C=C/C=C/[C@H](O)CC(=O)O)cc1 | > 128 µM | > 128 µM | > 128 µM | > 128 µM | > 128 µM | > 128 µM | > 128 µM | > 128 µM | > 10 µM | > 10 µM | > 10 µM | > 10 µM | inactive | > 10 µM | > 10 µM |  |
| C[C@H](/C=C/C=C/C=C/[C@H](O)CC(=O)O)[C@@H](O)[C@H](C)C[C@@H](C)[C@H](O)CC(=O)c1ccc(N[C@@H]2O[C@H](CO)[C@@H](O)[C@H](O)[C@H]2O)cc1 | > 128 µM | > 128 µM | > 128 µM | > 128 µM | > 128 µM | > 128 µM | > 128 µM | > 128 µM | > 10 µM | > 10 µM | > 10 µM | > 10 µM |  | > 10 µM | > 10 µM | fold change (FC) (Mus musculus [3]): 2.1; fold change (FC) (Mus musculus [5]): 2.2; fold change (FC) (Mus musculus [6]): 1.3; fold change (FC) (Mus musculus [7]): 1.5; Activity [8]: Non-toxic; fold change (FC) (Mus musculus [9]): 1.8; Activity (Mus musculus [10]): Dose-dependent effect |

More lines, main results first:

| MIC (Candida albicans) | MIC (Escherichia coli) | MIC (Bacillus subtilis) | MIC (Proteus hauseri) | MIC (Aspergillus fumigatus) | MIC (Kocuria rhizophila) | MIC (Salmonella enterica) | MIC (Staphylococcus aureus) | Structure (SMILES) | IC50 (K562) | IC50 [1] | IC50 (A549) | IC50 [2] | Activity (Mus musculus [3]) | IC50 [4] | IC50 (MDA-MB-231) | other results |
| --- | --- | --- | --- | --- | --- | --- | --- | --- | --- | --- | --- | --- | --- | --- | --- | --- |
| > 128 µM | > 128 µM | > 128 µM | > 128 µM | > 128 µM | > 128 µM | > 128 µM | > 128 µM | CNc1ccc(C(=O)C[C@@H](O)[C@H](C)C[C@@H](C)[C@H](O)[C@H](C)/C=C/C=C/C=C/[C@H](O)CC(=O)O)cc1 | > 10 µM | > 10 µM | > 10 µM | > 10 µM | inactive | > 10 µM | > 10 µM |  |
| > 128 µM | > 128 µM | > 128 µM | > 128 µM | > 128 µM | > 128 µM | > 128 µM | > 128 µM | C[C@H](/C=C/C=C/C=C/[C@H](O)CC(=O)O)[C@@H](O)[C@H](C)C[C@@H](C)[C@H](O)CC(=O)c1ccc(N)cc1 | > 10 µM | > 10 µM | > 10 µM | > 10 µM | inactive | > 10 µM | > 10 µM |  |
| > 128 µM | > 128 µM | > 128 µM | > 128 µM | > 128 µM | > 128 µM | > 128 µM | > 128 µM | CC(=O)Nc1ccc(C(=O)C[C@@H](O)[C@H](C)C[C@@H](C)[C@H](O)[C@H](C)/C=C/C=C/C=C/[C@H](O)CC(=O)O)cc1 | > 10 µM | > 10 µM | > 10 µM | > 10 µM | inactive | > 10 µM | > 10 µM |  |
